Published values collected from several papers.
Compare with care: the assays were run in different laboratories.
Target: Casein kinase I isoform alpha (CSNK1A1, Homo sapiens, UniProt P48729)

Compound	assay	setting	remaining binding [%]
Cn1nc(C(F)(F)F)cc1-c1cnc(N2CCc3cc(S(=O)(=O)Nc4c(F)cc(Cl)cc4F)cc(N4CCCC4=O)c32)nc1	cell-free assay, competition with immobilised ligand	1 µM	86
COc1ccnn2ncc(-c3ccnc(N(C)C)n3)c12	binding	1 µM	55
COc1cnc(Nc2cccc(S(N)(=O)=O)c2)nc1N1CCN(c2ccccc2)C(=O)C1	binding, competition with immobilised ligand	1 µM	93
C[C@@H](c1ccc(-n2cnc3c(N)ncnc32)cc1)N1CCc2nn(C)c(Cc3ccccc3)c2C1=O	binding, competition with immobilised ligand	0.1 µM	87
CC1CCCN1c1nccc(-c2cnn3ncccc23)n1 (stereo not shown)	binding	1 µM	100
COc1cnc(Nc2cccc(S(N)(=O)=O)c2)nc1N1CCN(c2ccccc2)CC1	binding, competition with immobilised ligand	1 µM	93
N[C@@H]1CCN(c2nccc(-c3cnn4ncccc34)n2)C1	binding	1 µM	12
FC(F)(F)Oc1cccc(-c2cnc3ccc(-c4ccncc4)nn23)c1	cell-free assay, competition with immobilised ligand	5 µM	52
O=C(NCCCN1CCOCC1)c1ccc(Nc2nccc(-c3cc4ccccc4s3)n2)cc1	binding, competition with immobilised ligand	1 µM	74
C[C@H]1CCN(c2nccc(-c3cnn4ncccc34)n2)C1	binding	1 µM	47
CCC(=N\O)/C(C)=C/c1ccc(F)cc1	cell-free assay, competition with immobilised ligand	1 µM	74
Cc1cnc(Nc2ccc(C(=O)N3CCC(N4CCCC4)CC3)cc2)nc1-c1cc2ccccc2s1	binding, competition with immobilised ligand	1 µM	60
CNC(=O)Nc1ccc2c(c1)CC[C@@]21OC(=O)N(CC(=O)N(Cc2ccc(F)cc2)[C@@H](C)C(F)(F)F)C1=O	cell-free assay, competition with immobilised ligand	1 µM	93
O=C(Nc1c[nH]nc1C(=O)NC1CCNCC1)c1cc(F)cc(F)c1	binding, competition with immobilised ligand	1 µM	75
CS(=O)(=O)c1cc(C2(NC(=O)c3cncc4c3cnn4-c3ccc(F)cc3)CC2)ccn1	cell-free assay, competition with immobilised ligand	1 µM	96
CN(c1nccc(-c2cnn3ncccc23)n1)C1CC1	binding	1 µM	88
CCCCN(CCCC)C(=O)CN1C[C@H](c2cc(OC)c3c(c2)OCO3)[C@@H](C(=O)O)[C@@H]1CC(C)(C)CCC	cell-free assay, competition with immobilised ligand	1 µM	98.1
Nc1ncc2c(n1)-c1c([nH]c3ccc(C#CC4CC4)cc13)CCCC2	binding, competition with immobilised ligand	1 µM	93
O=C(N1CCS(=O)(=O)CC1)N1C[C@H](c2ccc(OC(F)(F)F)cc2)C[C@H](c2nc(C3CC3)no2)C1	cell-free assay, competition with immobilised ligand	1 µM	100
CN(C)c1ncc(F)c(-c2cnn3ncccc23)n1	binding	1 µM	98
O=C(c1ccc(Nc2nccc(-c3cc4ccccc4s3)n2)cc1)N1CCC(N2CCCC2)CC1	binding, competition with immobilised ligand	1 µM	78
O=C(NC[C@@H]1[C@H]2CN(C(=O)OCc3cc(C(F)(F)F)cc(C(F)(F)F)c3)C[C@@H]12)c1ccc2[nH]nnc2c1	cell-free assay, competition with immobilised ligand	1 µM	100
